Results as given in ChEMBL document CHEMBL3425482, “Structure-guided design and optimization of dipeptidyl inhibitors of norovirus 3CL protease. Structure-activity relationships and biochemical, X-ray crystallographic, cell-based, and in vivo studies” (J Med Chem, 2015).

Tests used:
Norovirus = assay: Antiviral activity against Norovirus infected in human HG23 cells; format: functional, cell-based
[1] = Inhibition of Norovirus recombinant 3CL protease using Edans-EPDFHLQGPEDLAK-Dabcyl as substrate for 30 mins by fluorometry
Homo sapiens = organism: Homo sapiens; assay: Inhibition of chymotrypsin (unknown origin); conditions: concentration not given here
[2] = biological target: Prothrombin (Homo sapiens) (UniProt P00734); assay: Inhibition of human thrombin after 10 mins incubation by chromogenic substrate hydrolysis assay
[3] = biological target: T1, Neutrophil elastase (Homo sapiens) (UniProt P08246); assay: Inhibition of human neutrophil elastase; conditions: concentration not given here
T1 sequence (whole entry): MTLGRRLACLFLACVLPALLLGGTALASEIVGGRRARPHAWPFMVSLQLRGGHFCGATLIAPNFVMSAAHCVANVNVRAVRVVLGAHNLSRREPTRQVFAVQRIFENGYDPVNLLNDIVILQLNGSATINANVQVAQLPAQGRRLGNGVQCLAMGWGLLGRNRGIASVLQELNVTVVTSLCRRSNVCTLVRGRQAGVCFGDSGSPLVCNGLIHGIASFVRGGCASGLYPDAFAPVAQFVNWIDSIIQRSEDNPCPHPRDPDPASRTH

[4] = biological target: T2, Carboxypeptidase A1 (Homo sapiens) (UniProt P15085); assay: Inhibition of carboxypeptidase A (unknown origin); conditions: concentration not given here
T2 sequence (whole entry): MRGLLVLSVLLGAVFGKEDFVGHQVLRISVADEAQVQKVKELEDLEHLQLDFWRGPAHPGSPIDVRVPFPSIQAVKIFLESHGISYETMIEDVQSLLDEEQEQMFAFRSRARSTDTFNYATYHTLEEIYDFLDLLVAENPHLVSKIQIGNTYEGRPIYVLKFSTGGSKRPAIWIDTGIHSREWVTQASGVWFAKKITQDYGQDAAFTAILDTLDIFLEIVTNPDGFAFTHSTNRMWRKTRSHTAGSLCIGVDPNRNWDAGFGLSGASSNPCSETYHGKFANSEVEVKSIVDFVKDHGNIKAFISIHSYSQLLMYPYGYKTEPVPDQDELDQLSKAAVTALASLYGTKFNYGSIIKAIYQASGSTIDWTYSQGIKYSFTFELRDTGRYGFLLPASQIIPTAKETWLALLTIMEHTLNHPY

Bos taurus = organism: Bos taurus; assay: Inhibition of bovine trypsin; conditions: concentration not given here
[5] = biological target: Coagulation factor X (Homo sapiens) (UniProt P00742); assay: Inhibition of human factor 10a using Pefachrome-tPA substrate; conditions: concentration not given here
Sequence of Coagulation factor X (Homo sapiens) (P00742 41-179 limits assumed): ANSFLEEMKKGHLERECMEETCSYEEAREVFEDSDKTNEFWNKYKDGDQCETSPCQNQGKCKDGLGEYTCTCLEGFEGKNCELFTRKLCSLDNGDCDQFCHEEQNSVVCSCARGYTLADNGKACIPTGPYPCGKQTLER
Sequence of Coagulation factor X (Homo sapiens) (P00742 235-488 limits assumed): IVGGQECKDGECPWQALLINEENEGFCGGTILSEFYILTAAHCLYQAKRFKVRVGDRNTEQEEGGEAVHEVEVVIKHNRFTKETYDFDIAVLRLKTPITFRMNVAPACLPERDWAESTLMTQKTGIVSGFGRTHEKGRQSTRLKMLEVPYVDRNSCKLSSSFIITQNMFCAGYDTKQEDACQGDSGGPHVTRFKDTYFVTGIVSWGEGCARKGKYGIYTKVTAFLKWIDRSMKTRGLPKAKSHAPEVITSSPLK

[6] = biological target: Plasminogen (Homo sapiens) (UniProt P00747); assay: Inhibition of plasmin (unknown origin); conditions: concentration not given here
Sequence of Plasminogen (Homo sapiens) (P00747 97-580 limits assumed): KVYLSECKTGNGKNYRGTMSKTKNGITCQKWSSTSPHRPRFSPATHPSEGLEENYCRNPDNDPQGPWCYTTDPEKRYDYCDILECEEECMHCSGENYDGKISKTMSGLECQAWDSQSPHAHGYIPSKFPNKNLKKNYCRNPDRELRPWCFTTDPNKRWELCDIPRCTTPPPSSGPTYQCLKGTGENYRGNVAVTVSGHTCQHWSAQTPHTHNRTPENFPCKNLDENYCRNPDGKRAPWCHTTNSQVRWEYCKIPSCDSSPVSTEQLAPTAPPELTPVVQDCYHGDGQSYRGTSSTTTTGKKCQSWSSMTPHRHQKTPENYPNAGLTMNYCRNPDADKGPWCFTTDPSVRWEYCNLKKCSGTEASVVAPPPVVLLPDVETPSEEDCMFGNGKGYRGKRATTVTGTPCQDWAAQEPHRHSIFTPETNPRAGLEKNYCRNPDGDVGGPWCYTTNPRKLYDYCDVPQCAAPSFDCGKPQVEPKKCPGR
Sequence of Plasminogen (Homo sapiens) (P00747 581-810 limits assumed): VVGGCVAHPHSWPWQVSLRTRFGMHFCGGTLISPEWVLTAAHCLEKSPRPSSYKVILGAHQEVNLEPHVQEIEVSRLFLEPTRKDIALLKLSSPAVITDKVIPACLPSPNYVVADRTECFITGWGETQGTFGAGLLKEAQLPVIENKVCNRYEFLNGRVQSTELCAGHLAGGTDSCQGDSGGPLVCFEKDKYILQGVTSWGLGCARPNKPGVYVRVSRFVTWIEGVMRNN

[7] = Antiviral activity against Murine norovirus 1 infected in Balb/c mouse assessed as reduction in viral titers in small intestine at 10 mg/kg, ip twice daily started 4 hrs prior to infection measured after 72 hrs post infection; conditions: route intraperitoneal
[8] = Antiviral activity against Murine norovirus 1 infected in mouse RAW264.7 cells assessed as inhibition of viral replication; format: functional, cell-based
In short: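 RAW264.7 mouse macrophages were kept in DMEM with 2–5% FBS. Serially diluted compound (DMSO ≤0.5%) was added to confluent monolayers. Cells were infected immediately with MNV-1 at MOI 0.05–0.1 and held 48 h at 37 °C. After freeze-thaw, virus titres were read by TCID50. EC50 came from nonlinear variable-slope regression of inhibition versus log concentration.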

[9] = Antiviral activity against Murine norovirus 1 infected in Balb/c mouse assessed as reduction in viral titers in large intestine at 10 mg/kg, ip twice daily started 4 hrs prior to infection measured after 72 hrs post infection; conditions: route intraperitoneal

SMILES | EC50 (Norovirus) | IC50 [1] | other results
CS(=O)(=O)NC(=O)[C@H](C[C@@H]1CCNC1=O)NC(=O)[C@H](CC1CCCCC1)NC(=O)OCc1cccc(Cl)c1 | > 2000 nM | > 10000 nM | 
O=C(N[C@@H](CC1CCCCC1)C(=O)N[C@@H](C[C@@H]1CCNC1=O)C(O)S(=O)(=O)O)OCc1cccc(Br)c1 (stereo not given in full) | 30 nM | 150 nM | 
O=C[C@H](C[C@@H]1CCNC1=O)NC(=O)[C@H](CC1CCCCC1)NC(=O)OCc1cccc(I)c1 | 50 nM | 350 nM | 
CC(C)C[C@H](NC(=O)OCc1ccccc1)C(=O)N[C@H](C=O)C[C@@H]1CCNC1=O | 200 nM | 600 nM | 
O=C(N[C@@H](CC1CCCCC1)C(=O)N[C@@H](C[C@@H]1CCNC1=O)C(=O)C(=O)NC1CC1)OCc1cccc(Br)c1 | 200 nM | 1500 nM | 
COc1cccc(COC(=O)N[C@@H](CC2CCCCC2)C(=O)N[C@H](C=O)C[C@@H]2CCNC2=O)c1 | 150 nM | 1400 nM | 
O=C[C@H](C[C@@H]1CCNC1=O)NC(=O)[C@H](CC1CCCCC1)NC(=O)OCc1ccccc1Cl | 80 nM | 800 nM | 
O=C[C@H](C[C@@H]1CCNC1=O)NC(=O)[C@H](CC1CCCCC1)NC(=O)OCc1cccc([N+](=O)[O-])c1 | 150 nM | 600 nM | 
O=C[C@H](C[C@@H]1CCNC1=O)NC(=O)[C@H](CC1CCCCC1)NC(=O)OCc1ccccc1 | 60 nM | 300 nM | 
O=C(N[C@@H](CC1CCCCC1)C(=O)N[C@@H](C[C@@H]1CCNC1=O)C(O)S(=O)(=O)O)OCc1ccccc1 (stereo not given in full) | 60 nM | 400 nM | 
O=C(N[C@@H](CC1CCCCC1)C(=O)N[C@@H](C[C@@H]1CCNC1=O)C(O)S(=O)(=O)O)OCc1ccccc1Cl (stereo not given in full) | 70 nM | 700 nM | 
COc1ccccc1COC(=O)N[C@@H](CC1CCCCC1)C(=O)N[C@H](C=O)C[C@@H]1CCNC1=O | 100 nM | > 10000 nM | 
CC(C)C[C@H](NC(=O)OCc1cccc(Cl)c1)C(=O)N[C@H](C=O)C[C@@H]1CCNC1=O | 100 nM | 900 nM | 
CCOP(=O)(OCC)C(O)[C@H](C[C@@H]1CCNC1=O)NC(=O)[C@H](CC1CCCCC1)NC(=O)OCc1ccccc1F (stereo not given in full) | > 2000 nM | > 10000 nM | 
O=C[C@H](C[C@@H]1CCNC1=O)NC(=O)[C@H](CC1CCCCC1)NC(=O)OCc1cccc(Br)c1 | 30 nM | 300 nM | inhibition (Homo sapiens): 0%; inhibition [2]: 0%; inhibition [3]: 26.5%; inhibition [4]: 11.6%; inhibition (Bos taurus): 0%; inhibition [5]: 0%; inhibition [6]: 7%
CC(C)C[C@H](NC(=O)OCc1ccccc1)C(=O)N[C@@H](C[C@@H]1CCNC1=O)C(O)S(=O)(=O)O (stereo not given in full) | 300 nM | 800 nM | 

SMILES | EC50 (Norovirus) | IC50 [1] | other results
O=C(N[C@@H](CC1CCCCC1)C(=O)N[C@@H](C[C@@H]1CCNC1=O)C(=O)C(=O)NC1CC1)OCc1cccc(F)c1 | 300 nM | 3500 nM | 
O=C[C@H](C[C@@H]1CCNC1=O)NC(=O)[C@H](CC1CCCCC1)NC(=O)OCc1cccc(F)c1 | 90 nM | 1200 nM | 
O=C[C@H](C[C@@H]1CCNC1=O)NC(=O)[C@H](CC1CCCCC1)NC(=O)OCc1ccccc1F | 80 nM | 900 nM | 
CC(C)C[C@H](NC(=O)OCc1cccc(Cl)c1)C(=O)N[C@@H](C[C@@H]1CCNC1=O)C(=O)C(=O)NC1CC1 | 300 nM | 5500 nM | 
O=C[C@H](C[C@@H]1CCNC1=O)NC(=O)[C@@H](NC(=O)OCc1cccc(Cl)c1)C1CCCCC1 | 150 nM | 5100 nM | 
CCOP(=O)(OCC)C(O)[C@H](C[C@@H]1CCNC1=O)NC(=O)[C@H](CC1CCCCC1)NC(=O)OCc1cccc(Cl)c1 (stereo not given in full) | 60 nM | > 10000 nM | inhibition (Homo sapiens): 2.4%; inhibition [2]: 0%; inhibition [3]: 86.5%; inhibition [4]: 14.3%; inhibition (Bos taurus): 8.8%; inhibition [5]: 0%; inhibition [6]: 15%
CCOP(=O)(OCC)C(O)[C@H](C[C@@H]1CCNC1=O)NC(=O)[C@H](CC1CCCCC1)NC(=O)OCc1cccc(Br)c1 (stereo not given in full) | 150 nM | 6500 nM | inhibition (Homo sapiens): 0%; inhibition [2]: 0%; inhibition [3]: 63%; inhibition [4]: 0%; inhibition (Bos taurus): 1%; inhibition [5]: 6%; inhibition [6]: 13%
CC(C)C[C@H](NC(=O)OCc1ccccc1)C(=O)N[C@@H](C[C@@H]1CCNC1=O)C(=O)C(=O)NC1CC1 | 1100 nM | 3400 nM | 
O=C(N[C@@H](CC1CCCCC1)C(=O)N[C@@H](C[C@@H]1CCNC1=O)C(O)S(=O)(=O)O)OCc1cccc(Cl)c1 (stereo not given in full) | 20 nM | 100 nM | 
O=C(N[C@@H](CC1CCCCC1)C(=O)N[C@@H](C[C@@H]1CCNC1=O)C(=O)C(=O)NC1CC1)OCc1cccc(Cl)c1 | 85 nM | 250 nM | 
O=C[C@H](C[C@@H]1CCNC1=O)NC(=O)[C@H](CC1CCCCC1)NC(=O)OCc1ccc(Cl)cc1 | 80 nM | 710 nM | 
O=C[C@H](C[C@@H]1CCNC1=O)NC(=O)[C@H](CC1CCCCC1)NC(=O)OCc1cccc(Cl)c1 | 20 nM | 100 nM | inhibition (Homo sapiens): 0%; inhibition [2]: 0%; inhibition [3]: 15%; inhibition [4]: 12%; fold change (FC) [7]: 42.12; EC50 [8]: 80 nM; inhibition (Bos taurus): 5%; fold change (FC) [9]: 7.98; inhibition [5]: 1%; inhibition [6]: 0%
CC(C)(C)OC(=O)Nc1cccc(COC(=O)N[C@@H](CC2CCCCC2)C(=O)N[C@H](C=O)C[C@@H]2CCNC2=O)c1 | 1500 nM | 4500 nM | 
O=C(N[C@@H](CC1CCCCC1)C(=O)N[C@@H](C[C@@H]1CCNC1=O)C(O)S(=O)(=O)O)OCc1cccc(I)c1 (stereo not given in full) | 40 nM | 150 nM | 
CCOP(=O)(OCC)C(O)[C@H](C[C@@H]1CCNC1=O)NC(=O)[C@H](CC1CCCCC1)NC(=O)OCc1ccccc1Cl (stereo not given in full) | 200 nM | > 10000 nM | 
N#Cc1cccc(COC(=O)N[C@@H](CC2CCCCC2)C(=O)N[C@H](C=O)C[C@@H]2CCNC2=O)c1 | 200 nM | > 10000 nM | 
